Results taken from ChEMBL document CHEMBL4130509, “Sesquiterpenes from the Endophyte Glomerella cingulata” (J Nat Prod, 2017).
pIC50: −log10 of the molar value. The source made the active and inactive calls. The rule behind the calls is not given here.

What was measured:
A2780 = assay: Cytotoxicity against human A2780 cells by MTT assay; type: functional, cell-based
HCT-8 = assay: Cytotoxicity against human HCT8 cells by MTT assay; type: functional, cell-based
Homo sapiens = species: Homo sapiens; assay: Cytotoxicity against human […] cells by MTT assay; type: functional, cell-based
A549 = assay: Cytotoxicity against human A549 cells by MTT assay; type: functional, cell-based
HCT-116 = assay: Cytotoxicity against human HCT116 cells by MTT assay; type: functional, cell-based
Bel-7402 = assay: Cytotoxicity against human Bel7402 cells by MTT assay; type: functional, cell-based
BV-2 [1] = assay: Antiinflammatory activity against mouse BV2 cells assessed as inhibition of LPS-induced nitric oxide production at 1 uM after 24 hrs by griess assay relative to control; type: functional; conditions: BV-2, 24 h
Outline: (§1)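 BV2 cells preincubated 24 h, then exposed to compounds and stimulated with LPS (E. coli 055:B5) for 24 h. Supernatant mixed with equal volume Griess reagent, 5 min at room temperature in the dark; absorbance read at 540 nm for NO. Curcumin as positive control.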

BV-2 [2] = assay: Antiinflammatory activity against mouse BV2 cells assessed as inhibition of LPS-induced nitric oxide production after 24 hrs by griess assay; type: functional, cell-based; conditions: BV-2, 24 h; outline: as §1

pIC50 (BV-2 [2])	Compound	Activity (A2780)	Activity (HCT-8)	Activity (Homo sapiens)	Activity (A549)	Activity (HCT-116)	Activity (Bel-7402)	inhibition at 1 µM (BV-2 [1]) [%]
	CC1=C2C[C@@]3(C)C(=C[C@]2(O)OC1=O)C(=O)C=C[C@@H]3C	inactive	inactive	inactive	inactive	inactive	inactive	29.4
	CO[C@@]12OC(=O)C(C)=C1C[C@@]1(C)[C@H](C(=O)C=C[C@@H]1C)[C@@H]2O	inactive	inactive	inactive	inactive	inactive	inactive	
	CC(=O)O[C@H]1[C@@H]2O[C@H]2[C@H]2C[C@@]3(O)OC[C@@]4(C)O[C@]43C[C@]2(C)[C@H]1C	inactive	inactive	inactive	inactive	inactive	inactive	
	COC(=O)[C@H]1CCC(=O)N1Cc1cc(OC)c2c(OC)cc3cc(OCc4ccccc4)ccc3c2c1	inactive	inactive	inactive	inactive	inactive	inactive	
	CO[C@]12C=C3C(=O)C=C[C@H](C)[C@@]3(C)CC1=C(C)C(=O)O2	inactive	inactive	inactive	inactive	inactive	inactive	36.1
	COC(=O)[C@@H](C)c1cc2c(cc1O)C(=O)C=CC2(C)C	inactive	inactive	inactive	inactive	inactive	inactive	50.6
5.40	COc1cc(/C=C/C(=O)CC(=O)/C=C/c2ccc(O)c(OC)c2)ccc1O [CURCUMIN]							
	CC(=O)O[C@H]1[C@H]2O[C@H]2C2=CC(=O)[C@]3(C[C@]2(C)[C@H]1C)O[C@]3(C)C=O	inactive	inactive	inactive	inactive	inactive	inactive	
	C=C(C)[C@@H]1C[C@@]2(C)C(=CC1=O)[C@@H]1O[C@@H]1[C@H](O)[C@@H]2C	inactive	inactive	inactive	inactive	inactive	inactive	
